Measured values reported in ChEMBL document CHEMBL1150387, “Development and experimental validation of a docking strategy for the generation of kinase-targeted libraries” (J Med Chem, 2008).

How the values were obtained:
[1] = target: Insulin-like growth factor 1 receptor (Homo sapiens) (UniProt P08069); assay: Inhibition of IGF1R at 10 uM by HTRF assay relative to control
Procedure, shortened: (§1)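 HTRF kinase assay, one panel of kinases. Inhibitor stock 50 µM in 100% DMSO; tested at 10 µM. ATP and substrate at final levels near Km. Final buffer: 50 mM Hepes/NaOH pH 7.4, 40 µM Na3VO4, 0.005% Tween-20, 1 mM DTT, MnCl2 or MgCl2 at kinase-dependent levels. Started by adding ATP/substrate. Reaction run at room temperature, time varied by kinase. Detection mix in 50 mM Hepes pH 7.4, 0.1% BSA, 150 mM KF, incubated ≥1 h at room temperature. Activity expressed as % of uninhibited control; n=2.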

[2] = target: Vascular endothelial growth factor receptor 1 (Homo sapiens) (UniProt P17948); assay: Inhibition of FLT1 at 10 uM by HTRF assay relative to control; procedure, shortened: as §1
[3] = target: T1, Ephrin type-B receptor 4 (Homo sapiens) (UniProt P54760); assay: Inhibition of EphB4 at 10 uM by HTRF assay relative to control; procedure, shortened: as §1
T1 sequence (whole entry): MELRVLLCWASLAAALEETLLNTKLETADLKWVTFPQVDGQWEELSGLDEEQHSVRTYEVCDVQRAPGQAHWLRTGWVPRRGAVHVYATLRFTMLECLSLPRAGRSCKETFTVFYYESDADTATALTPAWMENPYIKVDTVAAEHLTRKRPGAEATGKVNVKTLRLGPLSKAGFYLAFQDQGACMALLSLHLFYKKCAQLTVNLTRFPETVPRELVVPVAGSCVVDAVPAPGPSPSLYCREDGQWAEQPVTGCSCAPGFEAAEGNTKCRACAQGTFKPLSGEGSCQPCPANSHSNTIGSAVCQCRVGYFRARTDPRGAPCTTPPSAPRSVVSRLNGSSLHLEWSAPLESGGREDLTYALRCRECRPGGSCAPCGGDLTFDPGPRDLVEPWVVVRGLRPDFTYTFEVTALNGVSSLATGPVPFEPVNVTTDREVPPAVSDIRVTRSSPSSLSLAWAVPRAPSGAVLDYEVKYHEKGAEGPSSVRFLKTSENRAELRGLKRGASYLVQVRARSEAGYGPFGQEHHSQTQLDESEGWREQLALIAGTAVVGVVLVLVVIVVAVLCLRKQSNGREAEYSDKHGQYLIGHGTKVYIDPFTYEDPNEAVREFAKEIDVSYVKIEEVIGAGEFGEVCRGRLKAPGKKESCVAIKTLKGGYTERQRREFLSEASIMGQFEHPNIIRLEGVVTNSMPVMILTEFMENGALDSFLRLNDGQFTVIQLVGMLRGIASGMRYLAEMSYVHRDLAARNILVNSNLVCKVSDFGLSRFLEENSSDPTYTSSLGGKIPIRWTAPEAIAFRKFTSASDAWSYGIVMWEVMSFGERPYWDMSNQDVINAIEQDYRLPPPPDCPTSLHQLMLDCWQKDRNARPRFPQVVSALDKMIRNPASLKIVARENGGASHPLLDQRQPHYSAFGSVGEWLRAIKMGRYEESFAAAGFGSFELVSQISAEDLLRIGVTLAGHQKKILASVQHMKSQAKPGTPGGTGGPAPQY

[4] = target: Mitogen-activated protein kinase 14 (Homo sapiens) (UniProt Q16539); assay: Inhibition of p38alpha at 10 uM by HTRF assay relative to control; procedure, shortened: as §1
[5] = target: T2, Inhibitor of nuclear factor kappa-B kinase subunit beta (Homo sapiens) (UniProt O14920); assay: Inhibition of IKK-beta at 10 uM by HTRF assay relative to control; procedure, shortened: as §1
T2 sequence (whole entry): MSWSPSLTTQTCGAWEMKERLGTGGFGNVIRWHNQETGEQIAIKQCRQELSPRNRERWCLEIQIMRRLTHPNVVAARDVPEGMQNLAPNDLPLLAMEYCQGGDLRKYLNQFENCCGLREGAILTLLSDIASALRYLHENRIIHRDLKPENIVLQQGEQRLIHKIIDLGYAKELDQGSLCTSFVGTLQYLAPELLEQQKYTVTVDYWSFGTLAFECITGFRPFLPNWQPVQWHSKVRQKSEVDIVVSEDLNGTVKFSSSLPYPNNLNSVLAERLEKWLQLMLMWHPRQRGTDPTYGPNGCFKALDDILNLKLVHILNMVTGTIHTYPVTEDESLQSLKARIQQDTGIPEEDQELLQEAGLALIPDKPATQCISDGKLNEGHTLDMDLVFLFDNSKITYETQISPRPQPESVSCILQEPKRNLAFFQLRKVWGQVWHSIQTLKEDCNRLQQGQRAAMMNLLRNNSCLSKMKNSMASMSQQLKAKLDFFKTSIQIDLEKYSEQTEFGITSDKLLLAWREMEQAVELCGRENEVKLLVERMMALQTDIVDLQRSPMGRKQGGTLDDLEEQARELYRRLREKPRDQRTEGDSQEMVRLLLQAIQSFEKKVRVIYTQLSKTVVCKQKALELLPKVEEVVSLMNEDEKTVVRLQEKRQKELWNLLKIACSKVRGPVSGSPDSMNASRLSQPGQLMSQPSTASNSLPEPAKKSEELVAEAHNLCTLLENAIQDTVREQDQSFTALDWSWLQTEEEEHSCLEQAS

[6] = target: Serine/threonine-protein kinase Chk2 (Homo sapiens) (UniProt O96017); assay: Inhibition of CHK2 at 10 uM by HTRF assay relative to control; procedure, shortened: as §1
[7] = target: Calcium/calmodulin-dependent protein kinase type II subunit alpha (Homo sapiens) (UniProt Q9UQM7); assay: Inhibition of CaMK2alpha at 10 uM by HTRF assay relative to control; procedure, shortened: as §1
[8] = Inhibition of AMPKalpha at 10 uM by HTRF assay relative to control; procedure, shortened: as §1
[9] = target: Protein kinase C gamma type (Homo sapiens) (UniProt P05129); assay: Inhibition of PKCgamma at 10 uM by HTRF assay relative to control; procedure, shortened: as §1
[10] = target: RAC-alpha serine/threonine-protein kinase (Homo sapiens) (UniProt P31749); assay: Inhibition of AKT1/PKBalpha at 10 uM by HTRF assay relative to control; procedure, shortened: as §1
[11] = target: Tyrosine-protein kinase Fes/Fps (Homo sapiens) (UniProt P07332); assay: Inhibition of FES at 10 uM by HTRF assay relative to control; procedure, shortened: as §1
[12] = target: Tyrosine-protein kinase ABL1 (Homo sapiens) (UniProt P00519); assay: Inhibition of Abl at 10 uM by HTRF assay relative to control; procedure, shortened: as §1
[13] = target: Vascular endothelial growth factor receptor 2 (Homo sapiens) (UniProt P35968); assay: Inhibition of KDR at 10 uM by HTRF assay relative to control; procedure, shortened: as §1

RAC-alpha serine/threonine-protein kinase (Homo sapiens), sequence (P31749 whole entry): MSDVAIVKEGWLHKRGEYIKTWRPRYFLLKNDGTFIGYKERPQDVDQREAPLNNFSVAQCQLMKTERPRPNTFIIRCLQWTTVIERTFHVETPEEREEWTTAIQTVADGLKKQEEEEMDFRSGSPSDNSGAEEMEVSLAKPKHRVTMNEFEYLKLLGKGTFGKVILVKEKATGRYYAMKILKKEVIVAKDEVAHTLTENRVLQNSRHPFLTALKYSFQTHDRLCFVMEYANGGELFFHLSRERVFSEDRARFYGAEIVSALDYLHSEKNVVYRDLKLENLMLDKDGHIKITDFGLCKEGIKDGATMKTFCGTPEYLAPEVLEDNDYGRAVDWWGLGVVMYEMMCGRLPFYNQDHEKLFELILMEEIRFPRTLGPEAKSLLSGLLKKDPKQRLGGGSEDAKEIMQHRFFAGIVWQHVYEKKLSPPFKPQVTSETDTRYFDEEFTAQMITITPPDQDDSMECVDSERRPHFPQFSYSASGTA
Tyrosine-protein kinase Fes/Fps (Homo sapiens), sequence (P07332 whole entry): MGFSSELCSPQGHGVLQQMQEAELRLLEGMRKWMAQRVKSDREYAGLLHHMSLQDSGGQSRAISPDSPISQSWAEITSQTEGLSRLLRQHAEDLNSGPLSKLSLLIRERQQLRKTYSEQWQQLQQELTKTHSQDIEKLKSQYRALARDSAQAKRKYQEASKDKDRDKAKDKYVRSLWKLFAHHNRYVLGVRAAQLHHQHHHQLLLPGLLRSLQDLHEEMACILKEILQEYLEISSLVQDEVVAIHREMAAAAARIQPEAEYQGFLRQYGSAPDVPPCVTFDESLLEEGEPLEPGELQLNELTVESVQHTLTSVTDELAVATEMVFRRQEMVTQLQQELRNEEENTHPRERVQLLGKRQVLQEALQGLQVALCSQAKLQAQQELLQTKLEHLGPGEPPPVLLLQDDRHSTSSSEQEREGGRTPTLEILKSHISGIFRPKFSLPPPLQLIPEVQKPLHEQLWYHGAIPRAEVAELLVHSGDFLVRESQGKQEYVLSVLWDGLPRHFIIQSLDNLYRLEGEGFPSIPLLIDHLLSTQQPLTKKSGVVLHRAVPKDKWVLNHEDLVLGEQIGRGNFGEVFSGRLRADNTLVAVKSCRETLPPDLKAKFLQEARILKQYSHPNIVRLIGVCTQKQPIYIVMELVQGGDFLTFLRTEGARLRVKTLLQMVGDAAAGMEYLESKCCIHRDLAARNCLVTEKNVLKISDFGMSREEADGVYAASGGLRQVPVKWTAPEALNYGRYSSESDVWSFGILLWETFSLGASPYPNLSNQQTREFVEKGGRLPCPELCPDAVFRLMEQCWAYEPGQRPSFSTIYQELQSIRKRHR
Mitogen-activated protein kinase 14 (Homo sapiens), sequence (Q16539 whole entry): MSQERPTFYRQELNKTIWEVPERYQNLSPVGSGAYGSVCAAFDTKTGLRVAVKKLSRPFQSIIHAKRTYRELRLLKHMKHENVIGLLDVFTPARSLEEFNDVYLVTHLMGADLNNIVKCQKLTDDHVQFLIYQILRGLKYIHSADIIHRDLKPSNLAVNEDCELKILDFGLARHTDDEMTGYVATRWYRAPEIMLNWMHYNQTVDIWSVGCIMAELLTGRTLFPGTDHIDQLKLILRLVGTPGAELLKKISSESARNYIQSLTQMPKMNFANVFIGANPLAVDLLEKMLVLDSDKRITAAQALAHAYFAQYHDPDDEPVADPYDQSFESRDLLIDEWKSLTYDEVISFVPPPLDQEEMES
Calcium/calmodulin-dependent protein kinase type II subunit alpha (Homo sapiens), sequence (Q9UQM7 whole entry): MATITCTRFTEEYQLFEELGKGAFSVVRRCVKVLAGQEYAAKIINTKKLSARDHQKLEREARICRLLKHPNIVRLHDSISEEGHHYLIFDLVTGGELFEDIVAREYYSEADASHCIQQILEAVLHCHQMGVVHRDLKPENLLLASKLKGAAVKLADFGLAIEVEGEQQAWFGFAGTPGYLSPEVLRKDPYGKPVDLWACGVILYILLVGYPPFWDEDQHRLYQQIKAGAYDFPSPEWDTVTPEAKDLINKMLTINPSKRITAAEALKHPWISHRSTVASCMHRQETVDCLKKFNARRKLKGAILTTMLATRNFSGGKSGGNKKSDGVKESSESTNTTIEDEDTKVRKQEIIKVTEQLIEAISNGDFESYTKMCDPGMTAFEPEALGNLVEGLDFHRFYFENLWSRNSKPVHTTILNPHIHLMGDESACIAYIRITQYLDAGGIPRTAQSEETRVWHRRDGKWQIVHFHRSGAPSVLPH
Tyrosine-protein kinase ABL1 (Homo sapiens), sequence (P00519 whole entry): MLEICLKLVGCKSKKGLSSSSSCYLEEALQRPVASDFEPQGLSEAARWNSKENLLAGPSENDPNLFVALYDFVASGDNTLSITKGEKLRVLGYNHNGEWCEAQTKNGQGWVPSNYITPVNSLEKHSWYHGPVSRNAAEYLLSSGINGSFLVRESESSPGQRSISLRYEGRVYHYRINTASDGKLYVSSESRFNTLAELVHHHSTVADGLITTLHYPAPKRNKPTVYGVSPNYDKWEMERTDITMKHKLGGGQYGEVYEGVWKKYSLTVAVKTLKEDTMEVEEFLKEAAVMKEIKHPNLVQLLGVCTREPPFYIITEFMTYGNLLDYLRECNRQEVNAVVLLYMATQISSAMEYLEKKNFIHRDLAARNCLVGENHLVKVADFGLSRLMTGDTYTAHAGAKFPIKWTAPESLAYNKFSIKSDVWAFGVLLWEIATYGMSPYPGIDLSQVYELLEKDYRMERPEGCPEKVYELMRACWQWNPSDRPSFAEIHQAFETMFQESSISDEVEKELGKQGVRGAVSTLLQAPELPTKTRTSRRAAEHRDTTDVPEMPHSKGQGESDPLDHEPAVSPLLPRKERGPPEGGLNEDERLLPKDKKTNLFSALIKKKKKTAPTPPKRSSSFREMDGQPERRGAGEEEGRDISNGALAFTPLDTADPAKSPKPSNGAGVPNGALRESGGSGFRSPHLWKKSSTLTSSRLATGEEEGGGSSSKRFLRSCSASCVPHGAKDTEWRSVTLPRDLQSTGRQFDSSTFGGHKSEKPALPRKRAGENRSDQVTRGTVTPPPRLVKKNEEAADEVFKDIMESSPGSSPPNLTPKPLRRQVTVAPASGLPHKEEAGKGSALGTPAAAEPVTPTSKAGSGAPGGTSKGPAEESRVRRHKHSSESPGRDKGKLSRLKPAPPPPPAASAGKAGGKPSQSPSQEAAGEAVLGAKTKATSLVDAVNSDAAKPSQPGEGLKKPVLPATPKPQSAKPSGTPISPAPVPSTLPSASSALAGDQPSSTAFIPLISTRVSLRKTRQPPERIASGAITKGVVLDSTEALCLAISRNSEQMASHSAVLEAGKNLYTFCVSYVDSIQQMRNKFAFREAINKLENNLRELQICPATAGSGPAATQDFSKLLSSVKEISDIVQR
Insulin-like growth factor 1 receptor (Homo sapiens), sequence (P08069 31-736 limits assumed): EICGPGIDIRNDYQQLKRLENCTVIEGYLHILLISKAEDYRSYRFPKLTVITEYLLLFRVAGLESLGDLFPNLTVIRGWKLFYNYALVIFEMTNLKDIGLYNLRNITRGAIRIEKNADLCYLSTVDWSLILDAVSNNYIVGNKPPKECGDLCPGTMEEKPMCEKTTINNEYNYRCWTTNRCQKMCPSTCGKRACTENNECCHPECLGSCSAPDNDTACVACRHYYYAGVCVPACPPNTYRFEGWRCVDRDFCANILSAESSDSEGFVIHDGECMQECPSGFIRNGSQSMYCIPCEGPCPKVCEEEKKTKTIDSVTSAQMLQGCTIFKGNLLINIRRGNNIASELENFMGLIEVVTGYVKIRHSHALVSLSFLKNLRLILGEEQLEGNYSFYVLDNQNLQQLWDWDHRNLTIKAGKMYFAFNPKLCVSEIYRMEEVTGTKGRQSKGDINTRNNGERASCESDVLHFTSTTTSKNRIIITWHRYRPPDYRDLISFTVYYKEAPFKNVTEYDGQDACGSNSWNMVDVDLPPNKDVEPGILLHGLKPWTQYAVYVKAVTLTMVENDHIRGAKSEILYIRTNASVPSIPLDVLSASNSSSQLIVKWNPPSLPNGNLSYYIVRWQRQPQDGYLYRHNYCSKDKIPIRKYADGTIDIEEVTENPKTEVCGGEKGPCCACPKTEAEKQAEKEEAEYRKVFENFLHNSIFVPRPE
Insulin-like growth factor 1 receptor (Homo sapiens), sequence (P08069 741-1367 limits assumed): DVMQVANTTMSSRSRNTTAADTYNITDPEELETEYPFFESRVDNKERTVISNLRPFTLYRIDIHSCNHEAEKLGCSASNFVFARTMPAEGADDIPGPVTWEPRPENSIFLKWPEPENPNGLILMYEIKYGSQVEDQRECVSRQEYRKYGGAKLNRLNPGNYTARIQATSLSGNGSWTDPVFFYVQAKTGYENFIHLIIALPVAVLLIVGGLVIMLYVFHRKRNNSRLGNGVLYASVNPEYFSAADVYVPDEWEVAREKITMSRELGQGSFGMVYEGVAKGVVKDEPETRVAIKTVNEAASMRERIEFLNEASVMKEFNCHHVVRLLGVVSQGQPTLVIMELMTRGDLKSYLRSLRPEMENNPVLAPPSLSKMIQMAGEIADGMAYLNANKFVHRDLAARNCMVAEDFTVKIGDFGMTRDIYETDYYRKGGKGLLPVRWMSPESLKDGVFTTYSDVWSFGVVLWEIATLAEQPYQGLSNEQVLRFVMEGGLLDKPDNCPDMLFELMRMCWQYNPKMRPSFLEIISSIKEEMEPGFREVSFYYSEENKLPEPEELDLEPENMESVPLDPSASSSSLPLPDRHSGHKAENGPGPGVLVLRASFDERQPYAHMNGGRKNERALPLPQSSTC

SMILES | inhibition [1] [%] | inhibition [2] [%] | inhibition [3] [%] | inhibition [4] [%] | inhibition [5] [%] | inhibition [6] [%] | inhibition [7] [%] | inhibition [8] [%] | inhibition [9] [%] | inhibition [10] [%] | inhibition [11] [%] | inhibition [12] [%] | inhibition [13] [%]
Cc1cccc(Nc2nccc(Nc3cccc(C(=O)NCc4ccc(N(C)C)cc4)c3)n2)c1 | 0 | 0 | 0 | 0 | 2 | 0 | 0 | 8 | 0 | 1 | 10 | 11 | 11
O=C(CN1CCN(c2ncnc3c2CN(Cc2ccccc2)CC3)CC1)Nc1cc(F)ccc1F | 0 | 0 | 0 | 3 | 0 | 5 | 0 | 0 | 0 | 0 | 11 | 3 | 1
Cc1cccc(Oc2ccnc(N3CCC[C@H]3C(=O)NCc3cccnc3)n2)c1 | 0 | 0 | 0 | 0 | 0 | 4 | 0 | 0 | 6 | 0 | 5 | 7 | 4
